The sample as a whole holds a higher share of hits than the screen did.
Lipid droplet – hepatic lipid droplet formation modulation; AID 1656; AML12 mouse hepatocytes, oleate lipid droplets, BODIPY imaging; hit rate 0.4% among 240,000; inhibition, % at 6.5 µM;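 active = lipid droplet intensity inhibited by at least 50%, with more than 500 cells counted; inconclusive = wells with under 300 cells, treated as cytotoxic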
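Assay system: AML12 mouse liver cells | Compound: 6.5 µM single-point dosing | Schedule: Overnight exposure | Technique: Fluorescence imaging, 20x objective, two fields per well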
Redox H2O2 prof – compounds producing H2O2 with reducing agent – biochemical, NIH compound library profiling, artefact control for MLSCN library redox annotation, primary screen. DTT-dependent redox cycling H2O2, phenol red/HRP absorbance; 100% = 100 µM peroxide control, 0% = buffer. activation, % at 10 µM. hit rate 0.03% among 200,000;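 active = activation of at least 50% relative to the plate's high and low controls in the primary single-dose screen; inactive = activation below 50%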;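 note: compound incubated with DTT at 0.8 mM final as the reducing agent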
L major viab – reduces viability of Leishmania major promastigotes | resazurin fluorescence viability | inhibition, % at 10 µM | hit rate 9% among 200,000 | AID 1063; in the data active = inhibition above about 50%;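 note: promastigotes grown with compound for 44 hours at 28 °C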
T cruzi repl – blocks replication of Trypanosoma cruzi; T. cruzi beta-gal in NIH3T3, luminescence, 90 h; inhibition, % (no concentration beside the values); hit rate 1.4% among 300,000;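 active = mean inhibition across valid replicates above about 55%, limit read from the data; inconclusive = mean below that limit but half or more replicates reach it; inactive = mean below it, under half of replicates reach it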;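 note: signal also drops with host cell toxicity which is not excluded here; 0% = plate median of DMSO wells and 100% = zero luminescence signal; higher percent means less beta-gal luminescence so fewer parasites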
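System: NIH/3T3 fibroblasts plus reporter T. cruzi. Medium: DMEM plus 2% FBS. Probe or stimulus: 5000 reporter trypomastigotes per well. Compound: single 50 nL compound addition per well in DMSO. Incubation: co-culture of at least 90 h after 3 h attachment. Detection: GalScreen β-gal luminescence, detergent lysis, 60 min. Evaluation: parasite load inhibition, %.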
MPTP inh – permeability transition pore inhibition | isolated mouse mitochondria, Ca2+ swelling absorbance, 30 min | inhibition, % at 10 µM | hit rate 1.4% among 360,000;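 active = inhibition of 50% or more, scaled per plate between neutral and stimulator controls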;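 note: 0% = DMSO wells given calcium and 100% = 1 mM EGTA wells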
Starred values were filed as active, the others as inactive; ? = inconclusive; / = no result given.

SMILES | Lipid droplet | Redox H2O2 prof | L major viab | T cruzi repl | MPTP inh
CCCCOc1ccc(C(=O)CCN2CCCCC2)cc1 | -8.3 | -0.2 | 92.4* | -4.6 | -0.8
COc1cc(/C=C/C(=O)c2ccc(NS(=O)(=O)c3ccc(C)cc3)cc2)cc(OC)c1O | 12.7 | 1.2 | 82.5* | -19.3 | 2.4
CN1CCc2c(sc3c2c(=O)n(-c2ccccc2)c2nnc(SCc4ccccc4)n32)C1 | 2.8 | -2.3 | 11.2 | 70.6* | -0.1
Cc1nn(CC(=O)N2CCc3ccccc3C2)c(C)c1Cl | -0.3 | / | / | 10.3 | -0.4
CCOc1c(Br)cc(CNC2CCCCCCC2)cc1OC | -1.5 | -0.3 | 59.9* | 41.7 | 10.7
CC(C)NC(=O)Cn1c(SCC(=O)N2c3ccccc3CC2C)nc2ccccc21 (stereo unspecified) | / | 0.2 | 13.0 | 9.5 | -1.7
Cc1ccc(NC2=C(N3CCCCC3)C(=O)c3ccccc3C2=O)cc1 | / | 0.1 | 97.1* | 66.5* | -0.5
CC(=O)/C=C1/C(=O)Nc2ccccc21 | 3.7 | -1.1 | 93.8* | 24.3 | -1.1
CC(=O)Nc1cc(-c2ccccc2)cn2c(-c3ccc(F)cc3)cnc12 | / | / | / | / | 1.1
COc1ccc(-n2c(C)cc(/C=N/Nc3nc(N4CCOCC4)nc(N4CCOCC4)n3)c2C)cc1 | 4.7 | -0.6 | 97.5* | 34.1 | 0.1
Cc1nnc(SCC(=O)NC2CCCC(C)C2C)n1N (stereo unspecified) | / | / | / | / | 0.6
CC1(C)C(C=C(Cl)Cl)C1C(=O)N/N=C/c1ccccc1F (stereo unspecified) | -25.8 | / | / | 3.0 | 0.2
OC(COc1ccccc1Cl)CN1CCN(CC(O)COc2ccccc2Cl)CC1 (stereo unspecified) | / | 2.4 | 88.4* | -16.3 | 8.9
COc1ccc(Nc2c3c(nc4ccccc24)CCCC3)cc1OC | -7.4 | -0.6 | 88.4* | 13.2 | 4.9
Cc1ccc(C2=NN(CCC(=O)NCc3ccc4c(c3)OCO4)C(=O)CC2)cc1 | -6.2 | -0.8 | 41.5 | 5.2 | -0.1
COc1ccc(C=O)cc1COc1ccc2c(c1)OCO2 | / | / | / | / | 0.5
COC(=O)CCC(=O)Nc1cccc([N+](=O)[O-])c1 | 26.8 | 0.1 | 17.5 | -13.3 | 0.3
CCN1C/C(=C\c2cccc([N+](=O)[O-])c2)C(=O)/C(=C/c2cccc([N+](=O)[O-])c2)C1 | -3.0 | 0.0 | 100.5* | / | -0.4
COc1cccc(CNC(=O)c2ccc(C)c(S(=O)(=O)N3CCCCC3)c2)c1 | / | / | / | 14.2 | -0.3
Cc1ccc2cc(CN(Cc3nnnn3C3CCCCC3)CC3CCCO3)c(=O)[nH]c2c1 (stereo unspecified) | / | 1.6 | 94.1* | 32.4 | 1.2
Cc1ccc2cc(CN(CC3CCCO3)C(=O)C(C)C)c(=O)[nH]c2c1 (stereo unspecified) | -4.0 | 0.2 | -3.1 | -15.1 | 2.5
CCCCOC(=O)Nc1ccc(S(=O)(=O)Nc2ccc([N+](=O)[O-])cc2)cc1 | -12.9 | 0.1 | 77.7* | 0.0 | 4.3
Cc1nc2cc(NCc3ccccc3O)ccc2n1Cc1ccccc1 | -25.1 | -0.3 | -3.8 | 1.5 | 0.7
COC(=O)C1=CN(c2cc(C)cc(C)c2)C=C(C(=O)OC)C1c1ccc(OC)c(O)c1 | -0.1 | / | / | 36.5 | 0.9
O=C(c1nnsc1S(=O)(=O)c1ccc(Cl)cc1)N1CCOCC1 | -4.7 | -1.6 | 100.0* | 17.8 | -0.9
SMILES | Lipid droplet | Redox H2O2 prof | L major viab | T cruzi repl | MPTP inh
CC1CC(C)(C)Nc2ccc(N=O)cc21 (stereo unspecified) | 44.0 | -0.8 | 100.5* | 97.8* | -0.4
CC(C)(C)C1CCC(=NNC(=O)c2ccco2)CC1 (stereo unspecified) | -20.5 | / | / | 0.4 | -1.2
COc1cc(C(=S)N2CCCCC2)ccc1OCC(=O)Nc1ccccc1Cl | 2.9 | -0.7 | 66.2* | 12.9 | -0.6
Cn1c(=O)c(C(=O)COC(=O)c2cc(C(F)(F)F)nc3ccccc23)c(N)n(Cc2ccccc2)c1=O | -12.0 | -0.1 | 44.9 | 39.4 | /
CCOC(=O)c1c(NC(=O)C[n+]2ccc(N(C)C)cc2)sc(C)c1C | -18.5 | 0.0 | 84.0* | 62.4* | -0.8
CCOc1ccc2nc(NC(=O)CSc3nnnn3C3CCCCC3)sc2c1 | -4.9 | 0.8 | 10.4 | 56.0* | 3.5
S=c1[nH]nc(-c2ccccn2)n1/N=C/c1ccc(-c2ccccc2Br)o1 | -12.4 | -1.9 | -6.9 | -13.6 | -2.2
COc1ccc2cc(C(=O)N/N=C/c3sc4ccccc4c3O)ccc2c1 | -7.7 | -0.1 | -14.6 | 15.1 | 21.6
CC(CC(=O)Nc1ncc([N+](=O)[O-])s1)c1ccccc1 (stereo unspecified) | -32.9 | -0.1 | 18.7 | / | 39.8
Cc1ccc(NC(=O)ON=C2CCCC2)cc1 | 11.7 | 0.0 | 84.2* | 5.3 | -5.1
Cc1[nH]n(C2=NCCS2)c(=O)c1N=Nc1cccc(C(F)(F)F)c1 | -31.8 | -0.4 | 99.2* | 59.8* | -29.0
CCOC(=O)N1CCN(CCC(=O)c2ccc(Br)cc2)CC1 | -2.7 | / | / | 39.6 | 1.5
COC(=O)c1cc(C)sc1NC(=O)CCc1ccccc1 | -2.5 | / | / | 2.3 | 0.6
Cn1nc([N+](=O)[O-])nc1Oc1ccccc1 | 0.8 | 0.2 | -3.6 | 79.4* | 0.1
Cc1occc1C(=O)/C(C#N)=C/c1ccc(O)c(Br)c1 | -2.7 | / | / | 2.5 | 47.5
CC1(C)[C@H]2CC=C(CN3CCC(N4CCC(C(=O)N5CCCC5)CC4)CC3)[C@@H]1C2 | 5.8 | -0.2 | 89.3* | -2.0 | 2.1
CN(C(=O)COc1ncnc2sccc12)C1CCCCC1 | / | / | / | / | -0.9
CC(C)(C)c1ccc(-c2n[nH]c(=S)n2Cc2ccccc2)cc1 | -36.3 | / | / | -9.7 | 3.1
COc1ccc(S(=O)(=O)N2CCCCC2)cc1NC(=O)c1ccc2c(c1)OCO2 | -5.8 | 0.1 | 78.3* | 6.1 | 0.5
COCCn1cnc2c1c(=O)n(CC(=O)NC(=O)NC(C)(C)C)c(=O)n2Cc1ccccc1 | 3.3 | / | / | -13.4 | 0.3
COc1ccc(CCNc2nc(-c3ccncc3)cs2)cc1OC | -0.6 | / | / | 32.5 | 4.6
Cc1c(N=C2NC(=O)/C(=C/c3cccc([N+](=O)[O-])c3)S2)c(=O)n(-c2ccccc2)n1C | 17.3 | 0.2 | 89.5* | -6.5 | /
CC(C)Cc1nnc(NC(=O)CCC(=O)N2CCN(S(=O)(=O)c3ccccc3)CC2)s1 | 12.6 | 0.2 | 51.9* | -4.3 | -0.3
CN(c1ccccc1)S(=O)(=O)c1cccc(NC(=O)c2cc(=O)c3ccccc3o2)c1 | -3.3 | -0.4 | 80.5* | 14.5 | 3.5

Screens: PubChem BioAssay, several laboratories
